# Data published in ChEMBL document CHEMBL1127406 (J Med Chem, 1994).
# pIC50: −log10 of the molar value.
# Experiments:
# Mu-type opioid receptor = Mu-type opioid receptor (Cavia porcellus, UniProt P97266); experiment: Binding affinity at mu opioid receptor in guinea pig brain by [3H]DAMGO displacement.
# In short: (§1)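 Adult male guinea pig whole-brain membranes in 50 mM Tris-HCl pH 7.4, preincubated 25 °C 30 min to strip endogenous peptides. Buffer contains BSA and peptidase inhibitors. Tritiated ligand at 0.75 nM (delta), 1.0 nM (mu) or 1.5 nM (kappa). Ten concentrations over 800-fold range, in duplicate. Nonspecific binding with 10 µM naltrexone. Incubated 25 °C 3 h, filtered, counted; nonlinear least-squares fit.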
# [1] = molecular target: Kappa-type opioid receptor (Cavia porcellus, UniProt P41144); experiment: Binding affinity at kappa opioid receptor in guinea pig brain by [3H]U-69593 displacement.
# In short: as §1, with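 “inhibitors.” for “inhibitors. Tritiated ligand at 0.75 nM (delta), 1.0 nM (mu) or 1.5 nM (kappa).”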
# Cavia porcellus = species on record: Cavia porcellus; experiment: Inhibition of electrically induced smooth muscle contraction in guinea pig ileum.; format: functional
# In short: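 Longitudinal muscle-myenteric plexus strips from ileum of male Hartley guinea pigs (250-500 g), held in 37 °C oxygenated Krebs buffer, 1 g tension. Transmural stimulation at 0.1 Hz, 0.4-ms supramaximal pulses; no peptidase inhibitors. Cumulative agonist doses, 3 min each; % inhibition of contraction height. μ-selectivity checked with 1000 nM CTAP. IC50 from Hill-equation fit, mean of two to four tissues.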
# Sequence of Mu-type opioid receptor (P97266 whole entry): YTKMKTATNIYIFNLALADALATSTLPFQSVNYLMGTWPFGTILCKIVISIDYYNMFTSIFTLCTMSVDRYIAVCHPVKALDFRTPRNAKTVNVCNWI
# Sequence of Kappa-type opioid receptor (P41144 whole entry): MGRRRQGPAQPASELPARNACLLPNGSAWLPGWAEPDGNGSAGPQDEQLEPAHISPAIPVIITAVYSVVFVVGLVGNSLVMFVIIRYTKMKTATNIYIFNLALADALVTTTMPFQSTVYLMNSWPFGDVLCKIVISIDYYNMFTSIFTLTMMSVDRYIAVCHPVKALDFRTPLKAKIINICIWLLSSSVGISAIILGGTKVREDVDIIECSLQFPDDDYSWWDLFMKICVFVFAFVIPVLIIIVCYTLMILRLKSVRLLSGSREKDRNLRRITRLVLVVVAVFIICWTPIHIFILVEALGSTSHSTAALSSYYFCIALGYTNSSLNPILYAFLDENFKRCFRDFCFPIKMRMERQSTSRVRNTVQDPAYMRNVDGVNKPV
Compound,pIC50 (Mu-type opioid receptor),pIC50 [1],pIC50 (Cavia porcellus)
CC[C@H](C)[C@@H]1NC(=O)[C@H](CCCN=C(N)N)NC(=O)[C@H](CCCN=C(N)N)NC(=O)[C@H](NC(=O)[C@H](Cc2ccccc2)NC(=O)CNC(=O)CNC(=O)[C@@H](N)Cc2ccc(O)cc2)C(C)(C)SSC(C)(C)[C@@H](C(N)=O)NC(=O)[C@@H]2CCCN2C(=O)[C@H](CCCN=C(N)N)NC1=O,6.65,7.58,
CC[C@H](C)[C@@H]1NC(=O)[C@H](CCCN=C(N)N)NC(=O)[C@H](CCCN=C(N)N)NC(=O)[C@@H](NC(=O)[C@H](Cc2ccccc2)NC(=O)CNC(=O)CNC(=O)[C@@H](N)Cc2ccc(O)cc2)CSSC(C)(C)[C@H](C(N)=O)NC(=O)[C@@H]2CCCN2C(=O)[C@H](CCCN=C(N)N)NC1=O,7.77,9.00,
CC[C@H](C)[C@@H]1NC(=O)[C@H](CCCN=C(N)N)NC(=O)[C@H](CCCN=C(N)N)NC(=O)[C@H](NC(=O)[C@H](Cc2ccccc2)NC(=O)CNC(=O)CNC(=O)[C@@H](N)Cc2ccc(O)cc2)C(C)(C)SSC[C@@H](C(N)=O)NC(=O)[C@@H]2CCCN2C(=O)[C@H](CCCN=C(N)N)NC1=O,7.06,7.06,
CC[C@H](C)[C@@H]1NC(=O)[C@H](CCCN=C(N)N)NC(=O)[C@H](CCCN=C(N)N)NC(=O)[C@H](NC(=O)[C@H](Cc2ccccc2)NC(=O)CNC(=O)CNC(=O)[C@@H](N)Cc2ccc(O)cc2)C(C)(C)SSC(C)(C)[C@H](C(N)=O)NC(=O)[C@@H]2CCCN2C(=O)[C@H](CCCN=C(N)N)NC1=O,6.25,7.15,
CC[C@H](C)[C@H](NC(=O)[C@H](CCCN=C(N)N)NC(=O)[C@H](CCCN=C(N)N)NC(=O)[C@@H](CC(C)C)NC(=O)[C@H](Cc1ccccc1)NC(=O)CNC(=O)CNC(=O)[C@@H](N)Cc1ccc(O)cc1)C(=O)N[C@@H](CCCN=C(N)N)C(=O)N1CCC[C@H]1C(=O)N[C@@H](CCCCN)C(N)=O,,,7.03
CC[C@H](C)[C@@H]1NC(=O)[C@H](CCCN=C(N)N)NC(=O)[C@H](CCCN=C(N)N)NC(=O)[C@H](NC(=O)[C@H](Cc2ccccc2)NC(=O)CNC(=O)CNC(=O)[C@@H](N)Cc2ccc(O)cc2)C(C)(C)SSC[C@H](C(N)=O)NC(=O)[C@@H]2CCCN2C(=O)[C@H](CCCN=C(N)N)NC1=O,7.29,7.74,
CC[C@H](C)[C@@H]1NC(=O)[C@H](CCCN=C(N)N)NC(=O)[C@H](CCCN=C(N)N)NC(=O)[C@H](NC(=O)[C@H](Cc2ccccc2)NC(=O)CNC(=O)CNC(=O)[C@@H](N)Cc2ccc(O)cc2)CSSC(C)(C)[C@H](C(N)=O)NC(=O)[C@@H]2CCCN2C(=O)[C@H](CCCN=C(N)N)NC1=O,6.97,7.00,
CC[C@H](C)[C@H](NC(=O)[C@H](CCCN=C(N)N)NC(=O)[C@H](CCCN=C(N)N)NC(=O)[C@H](CC(C)C)NC(=O)[C@H](Cc1ccccc1)NC(=O)CNC(=O)CNC(=O)[C@@H](N)Cc1ccc(O)cc1)C(=O)N[C@@H](CCCN=C(N)N)C(=O)N1CCC[C@H]1C(=O)NC(CCCCN)C(N)=O (stereo in doubt),8.00,,8.97
CC[C@H](C)[C@H](NC(=O)[C@H](CCCN=C(N)N)NC(=O)[C@H](CCCN=C(N)N)NC(=O)C(CC(C)C)NC(=O)[C@H](Cc1ccccc1)NC(=O)CNC(=O)CNC(=O)[C@@H](N)Cc1ccc(O)cc1)C(=O)N[C@@H](CCCN=C(N)N)C(=O)N1CCC[C@H]1C(=O)N[C@H](CCCCN)C(N)=O (stereo in doubt),8.28,,9.52
